From ChEMBL document CHEMBL1129660, “Studies on 6-aminoquinolones: synthesis and antibacterial evaluation of 6-amino-8-methylquinolones” (J Med Chem, 1996) come the findings set out here.

Each structure is given as a SMILES string. Values after ≈ are worked out from the molar mass of the structure shown.

Holding throughout (type): functional
In one test the test system is Shigella. In words: Antibacterial activity tested against Shigella enteritidis. A digest of the protocol: (§1)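 MICs (µg/mL) determined by conventional agar dilution against a panel of eight Gram-negative and five Gram-positive reference strains.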
For another test, the system named is Klebsiella pneumoniae. The test is described as follows: Antibacterial activity tested against Klebsiella pneumoniae (Klebsiella pneumoniae) ATCC 10031. A digest of the protocol:
as §1

In another test the test system is Providencia stuartii. In words: Antibacterial activity tested against Providencia stuartii CNUR 5. A digest of the protocol:
as §1

For test [1], the system named is Staphylococcus epidermidis. In words: Antibacterial activity tested against Staphylococcus epidermidis CPHL A2. The procedure, abridged:
as §1

For test [2], the system named is Enterococcus faecalis. In words: Antibacterial activity tested against Enterococcus faecalis.
The subject of test [3] is Escherichia coli. The test is described as follows: Inhibitory activity against gyrase supercoiling activity from Escherichia coli. A digest of the protocol:
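Inhibition of DNA gyrase supercoiling activity, by a previously described protocol with slight modifications. IC50 derived by densitometric quantification of the supercoiled DNA peak in an agarose gel.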

Test [4] can be described thus: Geometric mean of antibacterial activity (Gram -ve bacteria) of the compound. A digest of the protocol:
(§2)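 Geometric means calculated from agar-dilution MICs (µg/mL), taken separately across the five Gram-positive and the eight Gram-negative panel strains.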

Test [5] has as its system Escherichia coli. In words: Antibacterial activity tested against Escherichia coli ISF 432. A digest of the protocol:
as §1

The test system of test [6] is Staphylococcus aureus. In words: Antibacterial activity tested against Staphylococcus aureus Methicillin-and Ciprofloxacin resistants; Range is 2-4 ug/mL.
Test [7] concerns Staphylococcus aureus. The test is described as follows: Antibacterial activity against Staphylococcus aureus MPR 5. A digest of the protocol: as §1
Another test deals with Proteus vulgaris. The test is described as follows: Antibacterial activity tested against Proteus vulgaris CNUR 5. A digest of the protocol:
as §1

The test system of test [8] is Enterococcus faecium. The test is described as follows: Antibacterial activity tested against Enterococcus faecium; Range is 1-32 ug/mL.
Test [9] concerns Staphylococcus aureus. In words: Antibacterial activity tested against Staphylococcus aureus; Range is 0.06-0.13 ug/mL.
Test [10] deals with Enterococcus faecalis. In words: Antibacterial activity tested against Streptococcus faecalis LEP Br. A digest of the protocol: as §1
The test system of the next test is Pseudomonas aeruginosa. The test is described as follows: Antibacterial activity tested against P. ae (Pseudomonas aeruginosa) ATCC 9027. A digest of the protocol: as §1
For another test, the system named is Enterobacter cloacae. The test is described as follows: Antibacterial activity tested against Enterobacter cloacae OMNFI 174.
Another test relates to Bacteria. The test is described as follows: Geometric mean of antibacterial activity (Gram +ve bacteria) of the compound. The procedure, abridged:
as §2

The test system of test [11] is Staphylococcus epidermidis. The test is described as follows: Antibacterial activity tested against Staphylococcus epidermidis HCF Berset C. The procedure, abridged: as §1
The test system of test [12] is Escherichia coli. In words: Antibacterial activity tested against Escherichia coli ATCC 8739. The procedure, abridged:
as §1

The test system of test [13] is Staphylococcus aureus. In words: Antibacterial activity against Staphylococcus aureus ATCC 6538. A digest of the protocol: as §1
Test [14] has as its system Streptococcus pneumoniae. The test is described as follows: Antibacterial activity tested against Streptococcus pneumoniae.
Test [15] has as its system Mus musculus. The test is described as follows: Efficacy against Septicemia caused by Staphylococcus aureus in mice by Oral administration. A digest of the protocol:
(§3)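 S. aureus Smith ATCC19636, overnight brain-heart infusion culture diluted in 5% mucin, given i.p. (0.5 mL) to male and female CD-1 mice (18-22 g). Single s.c. or oral dose within 10 min of infection, drug in DMSO/0.5% methocel or as suspension. 3-5 dose groups of six mice; ED50 with 95% limits by Spearman-Kärber from day-7 survival.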

In test [16] the test system is Enterococcus faecium. In words: Antibacterial activity tested against Enterococcus faecium; Range is 0.06-1 ug/mL.
The test system of test [17] is Staphylococcus aureus. In words: Antibacterial activity tested against Staphylococcus aureus; Range is 0.004-0.03 ug/mL.
The species named for test [18] is Mus musculus. In words: Minimum inhibitory concentration against Septicemia caused by Staphylococcus aureus in mice.
Test [19] deals with Staphylococcus aureus. The test is described as follows: Antibacterial activity tested against Staphylococcus aureus Methicillin-and Ciprofloxacin resistants; Range is 0.05-1 ug/mL.
Test [20] deals with Mus musculus. The test is described as follows: Efficacy against Septicemia caused by Staphylococcus aureus in mice by subcutaneous administration. Conditions: sc. The procedure, abridged: as §3
Test [21] concerns Streptococcus pneumoniae. The test is described as follows: Antibacterial activity tested against Streptococcus pneumoniae; Range is 1-2 ug/mL.
Test [22] deals with Enterococcus faecium. In words: Antibacterial activity tested against Enterococcus faecium; Range is 0.5-2 ug/mL.
In test [23] the test system is Enterococcus faecalis. In words: Antibacterial activity tested against Enterococcus faecalis; Range is 0.25-0.5 ug/mL.
Test [24] has as its system Staphylococcus aureus. The test is described as follows: Antibacterial activity tested against Staphylococcus aureus Methicillin-and Ciprofloxacin resistants; Range is 4-8 ug/mL.

One may read the MIC as the lowest concentration found to suppress growth. Usually IC50 stands for the concentration needed to halve the response being measured. A lower IC50 goes with greater potency. `Cc1c(N2C[C@@H](C)O[C@@H](C)C2)c(N)cc2c(=O)c(C(=O)O)cn(C3CC3)c12`: the MIC in the test with Shigella came out at 1 µg/mL (≈ 2.69 µM); against Klebsiella pneumoniae, 0.08 µg/mL (≈ 0.215 µM); against Providencia stuartii, 1 µg/mL (≈ 2.69 µM); in [1] it was 0.125 µg/mL (≈ 0.337 µM); against Enterococcus faecalis [2] it was 0.05 µg/mL (≈ 0.135 µM); in the test with Escherichia coli [5] it was 0.008 µg/mL (≈ 0.0215 µM). Besides, the MIC turned out to be 2 µg/mL (≈ 5.38 µM) in the test with Staphylococcus aureus [6]; 0.03 µg/mL (≈ 0.0808 µM) with Staphylococcus aureus [7]; 8 µg/mL (≈ 21.5 µM) against Proteus vulgaris; 1 µg/mL (≈ 2.69 µM) in the test on Enterococcus faecium [8]; 0.06 µg/mL (≈ 0.162 µM) in the test with Staphylococcus aureus [9]; 1 µg/mL (≈ 2.69 µM) against Enterococcus faecalis [10]. For the same compound, the MIC against Pseudomonas aeruginosa is 4 µg/mL (≈ 10.8 µM); against Enterobacter cloacae, 1 µg/mL (≈ 2.69 µM); in test [11], 0.125 µg/mL (≈ 0.337 µM); against Escherichia coli [12] it was 0.008 µg/mL (≈ 0.0215 µM); against Staphylococcus aureus [13], 0.03 µg/mL (≈ 0.0808 µM); with Streptococcus pneumoniae [14], 2 µg/mL (≈ 5.38 µM). In the test with Escherichia coli [3], this compound displayed an IC50 of over 50 µg/mL. The Geometric mean in [4] came to 0.336; in the test on Bacteria it was 0.107.

A word on the ED50: it is the midpoint of the dose-response relation. As for `Cc1c(N2CCc3ccccc3C2)c(N)cc2c(=O)c(C(=O)O)cn(C3CC3)c12`, the MIC with Shigella turned out to be 0.25 µg/mL (≈ 0.642 µM); in the test with Klebsiella pneumoniae it was 0.06 µg/mL (≈ 0.154 µM); against Providencia stuartii, 0.06 µg/mL (≈ 0.154 µM); in test [1] it was 0.016 µg/mL (≈ 0.0411 µM); in the test with Enterococcus faecalis [2], 0.06 µg/mL (≈ 0.154 µM); against Enterococcus faecium [16], 0.06 µg/mL (≈ 0.154 µM). In addition, the MIC in the test with Escherichia coli [5] was 0.008 µg/mL (≈ 0.0205 µM); against Staphylococcus aureus [7], 0.008 µg/mL (≈ 0.0205 µM); in the test with Proteus vulgaris, 2 µg/mL (≈ 5.14 µM); against Staphylococcus aureus [17], 0.004 µg/mL (≈ 0.0103 µM); with Enterococcus faecalis [10], 0.25 µg/mL (≈ 0.642 µM); against Pseudomonas aeruginosa, 0.5 µg/mL (≈ 1.28 µM). In addition, the MIC against Enterobacter cloacae was 0.25 µg/mL (≈ 0.642 µM); in the test listed under Mus musculus [18], 0.016 µg/mL (≈ 0.0411 µM); with Staphylococcus aureus [19], 0.05 µg/mL (≈ 0.128 µM); in test [11], 0.03 µg/mL (≈ 0.077 µM); with Escherichia coli [12], 0.008 µg/mL (≈ 0.0205 µM); with Staphylococcus aureus [13] it was 0.008 µg/mL (≈ 0.0205 µM). Besides, in the test on Streptococcus pneumoniae [14], 0.13 µg/mL (≈ 0.334 µM) was the least that counted as inhibitory (MIC). In addition, the ED50 in the test on Mus musculus [15] worked out at 5 mg/kg; with Mus musculus [20] it was 1.3 mg/kg. In the test on Escherichia coli [3], this compound yielded an IC50 of 3.58 µg/mL (≈ 9.19 µM). In addition, the Geometric mean is 0.105 in [4] and 0.024 in the test on Bacteria.

Turning to `Cc1c(N2CCOCC2)c(N)cc2c(=O)c(C(=O)O)cn(C3CC3)c12`, the MIC amounted to 0.125 µg/mL (≈ 0.364 µM) against Shigella; 0.03 µg/mL (≈ 0.0874 µM) against Klebsiella pneumoniae; 0.5 µg/mL (≈ 1.46 µM) against Providencia stuartii; 0.25 µg/mL (≈ 0.728 µM) in [1]; 1 µg/mL (≈ 2.91 µM) in the test on Streptococcus pneumoniae [21]; 0.03 µg/mL (≈ 0.0874 µM) with Escherichia coli [5]. The MIC with Staphylococcus aureus [7] came out at 0.125 µg/mL (≈ 0.364 µM); against Proteus vulgaris it was 8 µg/mL (≈ 23.3 µM); against Staphylococcus aureus [9], 0.06 µg/mL (≈ 0.175 µM); with Enterococcus faecium [22], 0.5 µg/mL (≈ 1.46 µM); in the test on Enterococcus faecalis [10], 1 µg/mL (≈ 2.91 µM); with Pseudomonas aeruginosa, 1 µg/mL (≈ 2.91 µM). Moreover, the MIC with Enterococcus faecalis [23] is 0.25 µg/mL (≈ 0.728 µM); against Enterobacter cloacae, 0.125 µg/mL (≈ 0.364 µM); in the test on Staphylococcus aureus [24] it was 4 µg/mL (≈ 11.6 µM); in test [11], 0.125 µg/mL (≈ 0.364 µM); with Escherichia coli [12], 0.03 µg/mL (≈ 0.0874 µM); with Staphylococcus aureus [13], 0.125 µg/mL (≈ 0.364 µM). The compound further gave an IC50 in the test with Escherichia coli [3] of 5.64 µg/mL (≈ 16.4 µM). The results for the Geometric mean (in test [4]; in the test with Bacteria) were 0.189 and 0.218, respectively.
